Data as given in ChEMBL document CHEMBL1133857, “Beta 3 agonists. Part 1: evolution from inception to BMS-194449” (Bioorg Med Chem Lett, 2001).

Columns and labels:
[1] = biological target: T1, Beta-3 adrenergic receptor (Homo sapiens, UniProt P13945); assay: Human beta-3 adrenergic receptor agonist activity by measurement of cAMP accumulation levels in CHO membranes expressing human beta-3 receptor.; assay type: functional, cell membranes
Procedure, shortened: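 β3 intrinsic activity (% activation) measured in membranes from CHO cells transfected with human β3 adrenergic receptor.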
Target sequence in this assay (P13945 whole entry, looked up): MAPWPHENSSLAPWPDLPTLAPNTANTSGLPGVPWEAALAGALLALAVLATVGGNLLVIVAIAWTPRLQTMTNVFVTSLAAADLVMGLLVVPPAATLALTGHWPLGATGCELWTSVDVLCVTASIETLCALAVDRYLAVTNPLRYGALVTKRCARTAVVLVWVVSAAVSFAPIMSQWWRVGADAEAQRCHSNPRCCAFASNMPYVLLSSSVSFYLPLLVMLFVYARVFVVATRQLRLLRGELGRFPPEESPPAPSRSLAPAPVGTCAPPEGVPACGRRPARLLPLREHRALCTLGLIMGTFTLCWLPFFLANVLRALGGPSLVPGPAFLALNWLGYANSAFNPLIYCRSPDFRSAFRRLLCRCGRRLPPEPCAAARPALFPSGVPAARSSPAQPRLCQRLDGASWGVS

Cavia porcellus = organism: Cavia porcellus; assay: (§1) Intrinsic activity as the acceleration in contraction of spontaneously beating guinea pig atria relative to that induced by isoproterenol; assay type: functional
[2] = biological target: Beta-2 adrenergic receptor and beta-3 adrenergic receptor (Homo sapiens) (UniProt P07550+P13945); assay: Selectivity as the ratio of Ki of beta-2 adrenergic receptor to the Ki of beta-3 adrenergic receptor.; assay type: protein assay
Procedure, shortened: (§2)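 Ki at human β1, β2 and β3 adrenergic receptors measured by binding to membranes prepared from CHO cells transfected with each human receptor. Selectivity is expressed as the ratio of β1 or β2 Ki to β3 Ki.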

[3] = biological target: T1, Beta-3 adrenergic receptor; assay: Binding affinity against CHO cells transfected with human beta-3 adrenergic receptor in the presence of [125I]iodocyanopindolol; assay type: cell-based; procedure, shortened: as §2
Target sequence in this assay (P13945 whole entry): as the sequence (P13945 whole entry, looked up) above

[4] = biological target: Adrenergic receptor beta; ADRB1 & ADRB3 (Homo sapiens) (UniProt P08588+P13945); assay: Selectivity measured as the ratio of Ki of Beta-1 Adrenergic receptor to the Ki of Beta-3 Adrenergic receptor; assay type: protein assay; procedure, shortened: as §2
Adrenergic receptor beta; ADRB1 & ADRB3 (Homo sapiens), sequence (P08588 whole entry, looked up): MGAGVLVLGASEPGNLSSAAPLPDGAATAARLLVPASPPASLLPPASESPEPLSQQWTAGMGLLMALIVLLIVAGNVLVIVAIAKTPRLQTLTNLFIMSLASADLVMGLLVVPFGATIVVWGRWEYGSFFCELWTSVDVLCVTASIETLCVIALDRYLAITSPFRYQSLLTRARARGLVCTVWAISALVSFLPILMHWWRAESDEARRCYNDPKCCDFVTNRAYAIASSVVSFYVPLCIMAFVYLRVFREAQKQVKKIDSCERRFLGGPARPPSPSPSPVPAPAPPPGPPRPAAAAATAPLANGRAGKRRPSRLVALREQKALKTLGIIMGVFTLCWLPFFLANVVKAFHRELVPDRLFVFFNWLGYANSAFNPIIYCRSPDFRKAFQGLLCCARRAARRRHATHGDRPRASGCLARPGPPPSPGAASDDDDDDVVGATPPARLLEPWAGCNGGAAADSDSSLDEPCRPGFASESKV
Adrenergic receptor beta; ADRB1 & ADRB3 (Homo sapiens), sequence (P13945 whole entry, looked up): as the sequence (P13945 whole entry, looked up) above

[5] = biological target: Beta-1 adrenergic receptor (Cavia porcellus) (UniProt B0FL73); assay: as §1; assay type: functional
Beta-1 adrenergic receptor (Cavia porcellus), sequence (B0FL73 1-467): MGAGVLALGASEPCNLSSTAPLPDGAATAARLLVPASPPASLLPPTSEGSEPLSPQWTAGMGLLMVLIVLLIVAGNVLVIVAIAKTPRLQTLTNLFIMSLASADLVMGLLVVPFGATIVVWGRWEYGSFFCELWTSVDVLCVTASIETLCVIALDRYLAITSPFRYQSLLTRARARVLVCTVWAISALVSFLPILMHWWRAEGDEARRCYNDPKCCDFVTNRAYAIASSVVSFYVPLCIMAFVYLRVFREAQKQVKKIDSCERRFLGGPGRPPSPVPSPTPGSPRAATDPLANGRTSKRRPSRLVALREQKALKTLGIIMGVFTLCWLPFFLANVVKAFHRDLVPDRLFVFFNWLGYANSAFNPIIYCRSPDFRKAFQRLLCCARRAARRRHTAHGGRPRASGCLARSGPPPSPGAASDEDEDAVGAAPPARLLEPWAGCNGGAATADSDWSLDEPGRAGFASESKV

[6] = Response of African green monkeys to lipolysis upon iv injection of compound; assay type: functional; conditions: Cercopithecidae
Procedure, shortened: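 Agonist given iv to ketamine-anesthetized African green monkeys. Lipolysis is read as the rise in non-esterified fatty acids, and the ED50 is given in mg/kg. β3 mediation is checked by co-administration with propranolol 0.1 mg/kg.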

[7] = Response of African green monkeys to iv injection measured as beta-1 margin before onset of tachycardia; assay type: functional, Cercopithecidae
Procedure, shortened: (§3)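 Agonist given iv to ketamine-anesthetized African green monkeys. A β1 event is the onset of tachycardia, and a β2 event is a decrease in serum K+. Margin = dose producing statistically significant onset of the β1 or β2 event ÷ ED50 for lipolysis.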

[8] = Response of African green monkeys to iv injection measured as beta-2 margin before decrease of serum K; assay type: functional, Cercopithecidae; procedure, shortened: as §3

`COc1ccc(C(NC[C@H](O)c2ccc(O)c(NS(C)(=O)=O)c2)c2ccc(OC)cc2)cc1` showed an Intrinsic activity [1] of 100% and an Intrinsic activity (Cavia porcellus) of 85%.
In the case of `CS(=O)(=O)Nc1cc([C@@H](O)CNC(c2ccc(F)cc2)c2ccc(F)cc2)ccc1O`, the Selectivity [2] is reported as 2, the Ki [3] is reported as 2800 nM and the Intrinsic activity [1] is reported as 70%. The Selectivity [4] was 3 and the Intrinsic activity (Cavia porcellus) was 48%.
Work on `COc1ccc(C(C)(NC[C@H](O)c2ccc(O)c(NS(C)(=O)=O)c2)c2ccc(OC)cc2)cc1` yielded a Selectivity [2] of 8, a Ki [3] of 20 nM and an Intrinsic activity [1] of 79%. It also gave a Selectivity [4] of 3 and an Intrinsic activity (Cavia porcellus) of 79%.
For `CS(=O)(=O)Nc1cc(C(O)CNCCc2ccc(OCC(=O)O)cc2)ccc1O` (stereo unspecified), the Selectivity [2] was 0.06, the Ki [3] was 49000 nM and the Intrinsic activity [1] was 77%. For the same compound, the Selectivity [4] was 2.
`CC(NC[C@H](O)c1ccc(O)c(NS(C)(=O)=O)c1)(c1ccc(OC(F)F)cc1)c1ccc(OC(F)F)cc1` gave a Selectivity [2] of 2, a Ki [3] of 81 nM and an Intrinsic activity [1] of 94%. For the same compound, the Selectivity [4] was 2.
`CCC(C)(C)NCC(O)c1ccc(O)c(NS(C)(=O)=O)c1` (stereo unspecified) gave a Selectivity [2] of 0.03, a Ki [3] of 3700 nM and an Intrinsic activity [1] of 125%. The Selectivity [4] was 0.3.
Compound `Cc1ccc(C(Cc2ccccc2)NCC(O)c2ccc(O)c(NS(C)(=O)=O)c2)cc1C` (stereo unspecified) has a Selectivity [2] of 3, a Ki [3] of 133 nM and an Intrinsic activity [1] of 79%. The Selectivity [4] was 43.
In the case of `COC(=O)CCCCC(Cc1ccccc1)NCC(O)c1ccc(O)c(NS(C)(=O)=O)c1` (stereo unspecified), the Selectivity [2] is reported as 5, the Ki [3] is reported as 570 nM and the Intrinsic activity [1] is reported as 89%. It also gave a Selectivity [4] of 26.
Compound `COc1ccc(C(Cc2ccccc2)NCC(O)c2ccc(O)c(NS(C)(=O)=O)c2)c(OC)c1` (stereo unspecified) has a Selectivity [2] of 3, a Ki [3] of 70 nM and an Intrinsic activity [1] of 102%. For the same compound, the Selectivity [4] was 37.
In the case of `COc1ccc(C(Cc2ccccc2)NCC(O)c2ccc(O)c(NS(C)(=O)=O)c2)cc1` (stereo unspecified), the Intrinsic activity [1] is reported as 99%.
Compound `CS(=O)(=O)Nc1cc(C(O)CNC(Cc2ccccc2)Cc2ccccc2)ccc1O` (stereo unspecified) has a Selectivity [2] of 0.3, a Ki [3] of 1500 nM and a Selectivity [4] of 6.
Compound `CCCCCC(Cc1ccccc1)NCC(O)c1ccc(O)c(NS(C)(=O)=O)c1` (stereo unspecified) has a Selectivity [2] of 0.5, a Ki [3] of 320 nM and an Intrinsic activity [1] of 77%. For the same compound, the Selectivity [4] was 8.
`C[C@H](Cc1ccc(OCC(=O)O)cc1)NC[C@H](O)c1cccc(Cl)c1` showed an Intrinsic activity [1] of 67%.
With `CS(=O)(=O)Nc1cc(C(O)CNC(CCCCC(=O)O)Cc2ccccc2)ccc1O` (stereo unspecified) the Selectivity [2] was 0.3, the Ki [3] was 87000 nM and the Intrinsic activity [1] was 57%. The Selectivity [4] was 1.
`CCc1ccc(C(Cc2ccccc2)NCC(O)c2ccc(O)c(NS(C)(=O)=O)c2)cc1CC` (stereo unspecified) gave a Selectivity [2] of 0.5, a Ki [3] of 520 nM and an Intrinsic activity [1] of 91%. The Selectivity [4] was 6.
Compound `CS(=O)(=O)Nc1cc(C(O)CNC(Cc2ccccc2)C2CCCCC2)ccc1O` (stereo unspecified) has a Selectivity [2] of 0.7, a Ki [3] of 4300 nM and an Intrinsic activity [1] of 80%. It also gave a Selectivity [4] of 7.
For `CS(=O)(=O)Nc1cc(C(O)CNC(Cc2ccccc2)c2ccccc2)ccc1O` (stereo unspecified), the Selectivity [2] was 3 and the Selectivity [4] was 15.
With `COc1ccc(C(NC[C@H](O)c2ccc(O)c(NS(C)(=O)=O)c2)(C(N)=O)c2ccc(OC)cc2)cc1` the Selectivity [2] was 10, the Ki [3] was 220 nM and the Intrinsic activity [1] was 106%. For the same compound, the Selectivity [4] was 3.
`CC(=O)Nc1ccc(C(NC[C@H](O)c2ccc(O)c(NS(C)(=O)=O)c2)c2ccc(NC(C)=O)cc2)cc1` showed a Selectivity [2] of 3, an Intrinsic activity [5] of 88% and a Ki [3] of 300 nM. For the same compound, the Intrinsic activity [1] was 96% and the Selectivity [4] was 17.
In the case of `CS(=O)(=O)Nc1cc(C(O)CNC(Cc2ccccc2)c2ccc(Cl)c(Cl)c2)ccc1O` (stereo unspecified), the Selectivity [2] is reported as 1, the Ki [3] is reported as 414 nM and the Intrinsic activity [1] is reported as 97%. The Selectivity [4] was 9.
Compound `CS(=O)(=O)Nc1cc(C(O)CNC23CC4CC(CC(C4)C2)C3)ccc1O` (stereo unspecified) has a Selectivity [2] of 0.04, a Ki [3] of 11000 nM and an Intrinsic activity [1] of 110%. The Selectivity [4] was 15.
For `CS(=O)(=O)Nc1cc(C(O)CNC(CCCCCO)Cc2ccccc2)ccc1O` (stereo unspecified), the Selectivity [2] was 0.5, the Ki [3] was 480 nM and the Intrinsic activity [1] was 72%. For the same compound, the Selectivity [4] was 10.
With `COc1ccc(C(Cc2ccccc2)NCC(O)c2ccc(O)c(NS(C)(=O)=O)c2)cc1OC` (stereo unspecified) the Selectivity [2] was 8, the Ki [3] was 33 nM and the Intrinsic activity [1] was 105%. It also gave a Selectivity [4] of 69.
With `CS(=O)(=O)Nc1cc([C@@H](O)CNC(c2ccccc2)c2ccccc2)ccc1O` the Selectivity [2] was 5, the Ki [3] was 5800 nM and the Intrinsic activity [1] was 44%. For the same compound, the Selectivity [4] was 5.
In the case of `CN(C)C(=O)c1ccc(C(NC[C@H](O)c2ccc(O)c(NS(C)(=O)=O)c2)c2ccc(C(=O)N(C)C)cc2)cc1`, the Intrinsic activity [1] is reported as 43%.
In the case of `COc1ccc([C@H](Cc2ccccc2)NC[C@H](O)c2ccc(O)c(NS(C)(=O)=O)c2)cc1OC`, the Selectivity [2] is reported as 6, the Ki [3] is reported as 320 nM and the Intrinsic activity [1] is reported as 93%. It also gave a Selectivity [4] of 63.
With `CNC(=O)CCCCC(Cc1ccccc1)NCC(O)c1ccc(O)c(NS(C)(=O)=O)c1` (stereo unspecified) the Selectivity [2] was 0.5, the Ki [3] was 1600 nM and the Intrinsic activity [1] was 104%. It also gave a Selectivity [4] of 7.
With `CS(=O)(=O)Nc1cc(C(O)CNCc2ccccc2)ccc1O` (stereo unspecified) the Selectivity [2] was 0.25, the Ki [3] was 12700 nM and the Selectivity [4] was 2.
For `COc1ccc([C@@H](Cc2ccccc2)NC[C@H](O)c2ccc(O)c(NS(C)(=O)=O)c2)cc1OC`, the ED50 [6] was 0.03 mg/kg, the Ratio of dose [7] was <3 and the Ratio of dose [8] was 3. The Selectivity [2] was 6, the Ki [3] was 11 nM and the Intrinsic activity [1] was 112%. For the same compound, the Selectivity [4] was 63.
Compound `CS(=O)(=O)Nc1cc(C(O)CN)ccc1O` (stereo unspecified) has a Selectivity [2] of 0.1, a Ki [3] of 17000 nM and an Intrinsic activity [1] of 93%. It also gave a Selectivity [4] of 0.6.
In the case of `COCc1ccc(C(NC[C@H](O)c2ccc(O)c(NS(C)(=O)=O)c2)c2ccc(COC)cc2)cc1`, the Selectivity [2] is reported as 13, the Ki [3] is reported as 980 nM and the Intrinsic activity [1] is reported as 78%. The Selectivity [4] was 46.
`COC(=O)COc1ccc(CCNCC(O)c2ccc(O)c(NS(C)(=O)=O)c2)cc1` (stereo unspecified) gave a Selectivity [2] of 0.01, a Ki [3] of 3300 nM and an Intrinsic activity [1] of 79%. The Selectivity [4] was 0.7.
`CC(C)NCC(O)c1ccc(O)c(NS(C)(=O)=O)c1` (stereo unspecified) [SOTERENOL] gave a Selectivity [2] of 0.6, a Ki [3] of 4100 nM and an Intrinsic activity [1] of 109%. The Selectivity [4] was 2.
`COc1ccc(CNCC(O)c2ccc(O)c(NS(C)(=O)=O)c2)cc1` (stereo unspecified) gave a Selectivity [2] of 2, a Ki [3] of 1550 nM and an Intrinsic activity [1] of 95%. For the same compound, the Selectivity [4] was 22.
With `CS(=O)(=O)Nc1cc(C(O)CNCCc2ccccc2)ccc1O` (stereo unspecified) the Selectivity [2] was 0.07, the Ki [3] was 1100 nM and the Intrinsic activity [1] was 91%. It also gave a Selectivity [4] of 2.
Work on `COc1ccc(CCNCC(O)c2ccc(O)c(NS(C)(=O)=O)c2)cc1` (stereo unspecified) yielded a Selectivity [2] of 0.3, a Ki [3] of 480 nM and an Intrinsic activity [1] of 93%. It also gave a Selectivity [4] of 4.
Work on `COc1ccc(CCNCC(O)c2ccc(O)c(NS(C)(=O)=O)c2)cc1OC` (stereo unspecified) yielded a Selectivity [2] of 1, a Ki [3] of 550 nM and an Intrinsic activity [1] of 110%. The Selectivity [4] was 4.
With `CS(=O)(=O)Nc1cc([C@@H](O)CNC(c2ccc(OC(F)F)cc2)c2ccc(OC(F)F)cc2)ccc1O` the ED50 [6] was 0.08 mg/kg, the Ratio of dose [7] was >6 and the Ratio of dose [8] was >60. The Selectivity [2] was 7, the Ki [3] was 160 nM and the Intrinsic activity [1] was 77%. It also gave a Selectivity [4] of 8 and an Intrinsic activity (Cavia porcellus) of 24%.
In the case of `COc1cccc(C(Cc2ccccc2)NCC(O)c2ccc(O)c(NS(C)(=O)=O)c2)c1` (stereo unspecified), the Selectivity [2] is reported as 2, the Ki [3] is reported as 230 nM and the Intrinsic activity [1] is reported as 99%. It also gave a Selectivity [4] of 16.
